Reference: paper PMC10835327 (Heliyon, 2024)

Molecular target: HSA (human serum albumin) (Homo sapiens, UniProt P02768)
Assay: intrinsic fluorescence quenching, double-logarithmic plot
Format: binding
Conditions: Tris-HCl pH 7.40, 298 K, no added metal ion
Summary of the method: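 HSA (1.00 × 10−4 mol L−1) titrated stepwise with test compound dissolved in DMSO. Emission spectra recorded at 300–600 nm with excitation at 292 nm and both slits at 15 nm. Spectra taken at 291, 298, 304 and 310 K. Intensities corrected for inner-filter effect. Ka and n derived from double-logarithmic fit of intensity versus quencher concentration.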

HSA (human serum albumin), sequence (P02768 25-609): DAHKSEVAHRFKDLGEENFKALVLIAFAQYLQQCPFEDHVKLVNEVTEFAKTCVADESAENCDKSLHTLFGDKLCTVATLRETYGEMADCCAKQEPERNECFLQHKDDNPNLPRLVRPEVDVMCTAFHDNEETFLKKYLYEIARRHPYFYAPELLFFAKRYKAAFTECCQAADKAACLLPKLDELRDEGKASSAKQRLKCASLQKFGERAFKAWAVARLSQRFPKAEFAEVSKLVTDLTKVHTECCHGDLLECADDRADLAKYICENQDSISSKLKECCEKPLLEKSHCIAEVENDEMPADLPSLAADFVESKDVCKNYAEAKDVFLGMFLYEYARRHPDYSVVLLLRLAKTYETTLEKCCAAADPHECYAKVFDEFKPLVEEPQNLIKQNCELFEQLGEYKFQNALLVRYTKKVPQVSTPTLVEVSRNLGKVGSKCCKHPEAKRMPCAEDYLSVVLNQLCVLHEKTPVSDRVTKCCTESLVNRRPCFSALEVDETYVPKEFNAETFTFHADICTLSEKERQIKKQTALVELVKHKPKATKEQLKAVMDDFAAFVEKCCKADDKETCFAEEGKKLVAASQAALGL

Ka/(L.mol^-1) (n = 0.9857) | Ka/(L.mol^-1) (n = 1.0099) | SMILES
2.5668 × 10^4 ±2.0417 L∙mol^−1 | – | COc1cc(/C=C/C(=O)O)ccc1O [FA, ferulic acid]
– | 8.7256 × 10^4 ±1.1863 L∙mol^−1 | COC(=O)/C=C/c1ccc(O)c(OC)c1 [FAM, ferulic acid methyl ester]
